The source made the active and inactive calls. The calls are words filed in the database; no cut-off is given here.
Key:
Mus musculus [1] = species on record: Mus musculus; assay: Binding affinity to amyloid beta plaques in transgenic C57BL6 mouse cortex expressing APP Swedish mutant/PSEN1 at 370 KBq/100 ul after 1 hr by autoradiographic analysis; details: tested as the 18F-labelled form
Procedure, shortened: (§1)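 Paraffin brain sections from 12-month-old Tg mice (C57BL6, APPswe/PSEN1) and age-matched controls, deparaffinized through xylene and graded ethanol, then PBS (0.2 M, pH 7.4) 30 min. Incubated with 18F tracer (370 KBq per 100 μL) 1 h at room temperature, washed in 40% EtOH, rinsed in water, then phosphor plate exposure 2 h. The same sections were afterwards stained with 0.125% thioflavin S in 10% EtOH for 3 min and washed in 40% EtOH.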

Mus musculus [2] = species on record: Mus musculus; assay: Binding affinity to amyloid beta plaques in transgenic C57BL6 mouse hippocampus expressing APP Swedish mutant/PSEN1 at 370 KBq/100 ul after 1 hr by thioflavinS-staining method; type: tissue-based; details: tested as the 18F-labelled form; procedure, shortened: as §1
[3] = Displacement of [125I]-IMPY from amyloid beta (1 to 42) fibrils after 2 hrs by gamma-counting analysis
Procedure, shortened: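 Competition binding with aggregated Aβ1-42 fibrils and [125I]IMPY (60000−100000 cpm/100 μL) in 0.05% BSA (1 mL total); inhibitors 10⁻⁴−10^−8.5 M in ethanol. Incubated 37 °C for 2 h, then GF/B vacuum filtration with PBS (0.02 M, pH 7.4) washes and γ counting. Three repeats; IC50 converted to Ki by Cheng−Prusoff.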

Mus musculus [4] = species on record: Mus musculus; assay: Binding affinity to amyloid beta plaques in transgenic C57BL6 mouse hippocampus expressing APP Swedish mutant/PSEN1 at 370 KBq/100 ul after 1 hr by autoradiographic analysis; type: tissue-based; details: tested as the 18F-labelled form; procedure, shortened: as §1
Mus musculus [5] = species on record: Mus musculus; assay: Binding affinity to amyloid beta plaques in transgenic C57BL6 mouse cortex expressing APP Swedish mutant/PSEN1 at 370 KBq/100 ul after 1 hr by thioflavinS-staining method; details: tested as the 18F-labelled form; procedure, shortened: as §1
[6] = target: Amyloid-beta precursor protein (Homo sapiens) (UniProt P05067); assay: Binding affinity to amyloid beta plaques in Alzheimer patient brain at 370 KBq/100 ul after 1 hr by autoradiographic analysis; details: tested as the 18F-labelled form
Amyloid-beta precursor protein (Homo sapiens), sequence (P05067 whole entry): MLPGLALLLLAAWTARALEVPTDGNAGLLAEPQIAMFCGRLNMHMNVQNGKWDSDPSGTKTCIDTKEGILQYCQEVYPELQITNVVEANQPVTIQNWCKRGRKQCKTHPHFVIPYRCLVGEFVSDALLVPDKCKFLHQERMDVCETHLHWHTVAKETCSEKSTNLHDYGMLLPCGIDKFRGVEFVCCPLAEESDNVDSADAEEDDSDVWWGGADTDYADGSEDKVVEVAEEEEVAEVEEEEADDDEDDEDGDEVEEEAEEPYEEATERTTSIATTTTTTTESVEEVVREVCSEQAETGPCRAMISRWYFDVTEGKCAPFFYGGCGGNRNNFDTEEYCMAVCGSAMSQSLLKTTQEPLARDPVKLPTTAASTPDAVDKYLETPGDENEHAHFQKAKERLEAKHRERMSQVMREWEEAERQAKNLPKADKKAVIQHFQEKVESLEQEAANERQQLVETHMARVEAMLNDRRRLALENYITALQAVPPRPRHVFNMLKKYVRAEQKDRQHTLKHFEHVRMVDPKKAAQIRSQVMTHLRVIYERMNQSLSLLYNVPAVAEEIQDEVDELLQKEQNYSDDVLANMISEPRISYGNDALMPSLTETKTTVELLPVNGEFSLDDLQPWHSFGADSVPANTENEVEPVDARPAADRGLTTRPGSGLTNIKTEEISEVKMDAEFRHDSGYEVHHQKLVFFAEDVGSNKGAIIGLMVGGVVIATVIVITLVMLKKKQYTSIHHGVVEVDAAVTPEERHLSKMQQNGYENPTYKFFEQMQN

CNc1ccc(-c2nc3cc(OCCOCCOCCF)ccc3o2)cn1
Activity (Mus musculus [1]): Active
Activity (Mus musculus [2]): Active
Ki [3]: 76.9 nM
Activity (Mus musculus [4]): Active
Activity (Mus musculus [5]): Active
Activity [6]: Active
